In ChEMBL document CHEMBL1133943, “N-hydroxyl derivatives of guanidine based drugs as enzymatic NO donors” (Bioorg Med Chem Lett, 2001):

Tests used:
Type in all cases: functional
[1] = biological target: Nitric oxide synthase, inducible (Homo sapiens) (UniProt P35228); assay: NO releasing ability of compound measured through formation of nitrite using iNOS (nitric oxide synthases)
Outline: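 Purified iNOS (0.5 unit) incubated with 1 mM substrate in 50 mM HEPES pH 7.4 with 100 µM NADPH, 4 µM FAD, 4 µM FMN, 6 µM BH4, 400 µM DTT, SOD, catalase and 1 mM magnesium acetate; shaken at 37 °C. Quenched with ethanol for ≥1 h at room temperature, then Griess reagent; A548 converted via NaNO2 calibration in enzyme-free mixtures.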

[2] = Effect of incubation conditions on the formation of NO2 from the oxidation of compound in the presence of NADPH
Outline: (§1)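 Base NOS reaction varied by component: 1 mM substrate, 50 mM HEPES pH 7.4, 100 µM NADPH, 4 µM FAD, 4 µM FMN, 6 µM BH4, 400 µM DTT, SOD, catalase, 0.5 unit NOS, shaken at 37 °C for the indicated time. Nitrite determined by Griess reaction after ethanol quench, absorbance 548 nm, with NaNO2 calibration curves lacking enzyme.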

[3] = Effect of incubation conditions on the formation of NO2 from the oxidation of compound in the presence of complete system; outline: as §1
[4] = Effect of incubation conditions on the formation of NO2 from the oxidation of compound in the presence of BH4; outline: as §1
[5] = Effect of incubation conditions on the formation of NO2 from the oxidation of compound in the presence of nNOS; outline: as §1
[6] = Effect of incubation conditions on the formation of NO2 from the oxidation of compound in the presence of NO2-L-Arg; outline: as §1
[7] = biological target: Nitric oxide synthase 1 (Rattus norvegicus) (UniProt P29476); assay: NO releasing ability of compound measured through formation of nitrite using nNOS (nitric oxide synthases)
Chain of Nitric oxide synthase 1 (Rattus norvegicus) (P29476 whole entry): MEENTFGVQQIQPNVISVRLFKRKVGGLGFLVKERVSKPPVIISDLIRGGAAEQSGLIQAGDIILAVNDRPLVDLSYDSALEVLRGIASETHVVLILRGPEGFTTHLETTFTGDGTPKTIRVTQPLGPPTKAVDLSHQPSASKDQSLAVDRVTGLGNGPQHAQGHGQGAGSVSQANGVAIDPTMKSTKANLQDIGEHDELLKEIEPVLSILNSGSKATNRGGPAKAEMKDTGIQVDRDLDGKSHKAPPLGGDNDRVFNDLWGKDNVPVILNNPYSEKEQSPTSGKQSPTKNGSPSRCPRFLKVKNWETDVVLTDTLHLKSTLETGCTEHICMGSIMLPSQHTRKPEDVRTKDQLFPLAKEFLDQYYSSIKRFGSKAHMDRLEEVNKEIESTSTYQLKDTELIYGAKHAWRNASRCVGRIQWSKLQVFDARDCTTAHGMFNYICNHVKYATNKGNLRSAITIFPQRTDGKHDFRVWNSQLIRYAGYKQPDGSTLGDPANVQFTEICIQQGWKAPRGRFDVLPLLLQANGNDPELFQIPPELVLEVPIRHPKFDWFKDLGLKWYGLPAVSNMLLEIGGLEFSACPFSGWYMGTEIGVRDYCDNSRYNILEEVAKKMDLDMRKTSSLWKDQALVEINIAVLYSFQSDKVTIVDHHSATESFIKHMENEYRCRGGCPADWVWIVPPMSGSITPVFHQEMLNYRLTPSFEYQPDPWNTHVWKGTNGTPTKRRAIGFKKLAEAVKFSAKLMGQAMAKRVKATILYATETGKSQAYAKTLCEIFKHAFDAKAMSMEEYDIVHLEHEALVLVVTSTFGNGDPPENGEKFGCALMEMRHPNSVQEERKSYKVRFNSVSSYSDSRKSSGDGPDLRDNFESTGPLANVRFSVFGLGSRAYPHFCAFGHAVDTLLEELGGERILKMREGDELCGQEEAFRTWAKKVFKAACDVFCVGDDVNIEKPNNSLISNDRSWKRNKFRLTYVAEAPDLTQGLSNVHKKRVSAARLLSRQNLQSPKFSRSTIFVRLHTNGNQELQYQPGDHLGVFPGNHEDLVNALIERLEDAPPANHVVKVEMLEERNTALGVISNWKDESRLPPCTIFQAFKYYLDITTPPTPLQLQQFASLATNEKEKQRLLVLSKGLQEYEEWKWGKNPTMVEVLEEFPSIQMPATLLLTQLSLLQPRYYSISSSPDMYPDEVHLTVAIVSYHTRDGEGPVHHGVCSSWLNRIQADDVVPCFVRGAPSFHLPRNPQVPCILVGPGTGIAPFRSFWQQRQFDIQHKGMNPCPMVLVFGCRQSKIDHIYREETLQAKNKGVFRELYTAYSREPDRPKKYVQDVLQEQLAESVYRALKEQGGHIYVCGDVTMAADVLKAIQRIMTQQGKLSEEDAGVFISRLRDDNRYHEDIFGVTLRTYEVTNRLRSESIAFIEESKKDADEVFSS
Outline: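 Purified nNOS (0.5 unit) incubated with 1 mM substrate in 50 mM HEPES pH 7.4, 500 µL final volume. Mix held 100 µM NADPH, 4 µM FAD, 4 µM FMN, 6 µM BH4, 400 µM DTT, SOD, catalase, 1 mM CaCl2 and 10 µg/mL CaM; shaken at 37 °C. Ethanol quench, then Griess nitrite read at 548 nm against NaNO2 calibration without enzyme. L-arginine as control.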

[8] = biological target: Nitric oxide synthase 1 (Homo sapiens) (UniProt P29475); assay: NO releasing ability of compound measured through formation of nitrite using neuronal nitric oxide synthase
Chain of Nitric oxide synthase 1 (Homo sapiens) (P29475 whole entry): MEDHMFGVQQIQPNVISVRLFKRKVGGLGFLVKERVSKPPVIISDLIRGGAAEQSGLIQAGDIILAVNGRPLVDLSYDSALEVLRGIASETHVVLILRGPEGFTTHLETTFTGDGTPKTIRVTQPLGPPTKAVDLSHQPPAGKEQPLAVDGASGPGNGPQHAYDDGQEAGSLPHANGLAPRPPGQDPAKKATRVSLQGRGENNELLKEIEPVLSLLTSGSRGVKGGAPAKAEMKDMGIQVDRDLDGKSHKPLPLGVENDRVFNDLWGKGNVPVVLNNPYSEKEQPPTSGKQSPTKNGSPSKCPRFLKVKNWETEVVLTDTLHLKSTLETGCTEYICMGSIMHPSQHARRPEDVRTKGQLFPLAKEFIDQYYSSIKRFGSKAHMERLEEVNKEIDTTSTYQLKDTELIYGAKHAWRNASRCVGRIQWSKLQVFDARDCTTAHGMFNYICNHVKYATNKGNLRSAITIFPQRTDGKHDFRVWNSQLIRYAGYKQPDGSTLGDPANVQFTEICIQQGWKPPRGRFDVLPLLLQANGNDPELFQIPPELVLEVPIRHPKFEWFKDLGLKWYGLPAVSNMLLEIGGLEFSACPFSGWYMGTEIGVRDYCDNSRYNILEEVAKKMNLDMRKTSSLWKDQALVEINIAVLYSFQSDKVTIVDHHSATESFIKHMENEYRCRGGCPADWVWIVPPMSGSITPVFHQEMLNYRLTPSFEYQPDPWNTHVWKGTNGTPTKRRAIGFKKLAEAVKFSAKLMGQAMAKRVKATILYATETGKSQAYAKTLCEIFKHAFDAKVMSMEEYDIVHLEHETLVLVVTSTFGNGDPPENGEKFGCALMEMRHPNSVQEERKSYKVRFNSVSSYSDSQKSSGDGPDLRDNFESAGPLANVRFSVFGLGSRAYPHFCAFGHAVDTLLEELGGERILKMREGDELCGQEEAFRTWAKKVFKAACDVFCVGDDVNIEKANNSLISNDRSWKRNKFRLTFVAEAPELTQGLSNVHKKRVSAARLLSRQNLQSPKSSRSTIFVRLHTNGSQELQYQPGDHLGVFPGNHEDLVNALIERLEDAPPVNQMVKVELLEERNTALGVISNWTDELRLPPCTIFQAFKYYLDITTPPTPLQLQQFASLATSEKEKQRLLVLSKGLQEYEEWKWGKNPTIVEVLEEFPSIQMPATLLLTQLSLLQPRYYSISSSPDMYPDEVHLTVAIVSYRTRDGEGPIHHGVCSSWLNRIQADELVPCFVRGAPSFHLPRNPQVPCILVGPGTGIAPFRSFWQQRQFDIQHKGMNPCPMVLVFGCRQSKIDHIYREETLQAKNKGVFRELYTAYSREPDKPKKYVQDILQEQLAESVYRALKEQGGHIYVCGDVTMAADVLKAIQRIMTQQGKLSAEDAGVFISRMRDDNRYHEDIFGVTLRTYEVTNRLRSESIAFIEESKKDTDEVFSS
Outline: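 Incubation with nNOS (0.5 unit) in 50 mM HEPES pH 7.4 at 37 °C, shaken. Mixture: 1 mM substrate, 100 µM NADPH, 4 µM FAD, 4 µM FMN, 6 µM BH4, 400 µM DTT, 100 units SOD, 50 units catalase, 1 mM CaCl2, 10 µg/mL calmodulin. Quenched with ethanol, ≥1 h at room temperature, then Griess reagent, A548. Nitrite is quantified against NaNO2 standards made in enzyme-free mixtures. L-arginine is the reference substrate.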

Chain of Nitric oxide synthase, inducible (Homo sapiens) (P35228 whole entry): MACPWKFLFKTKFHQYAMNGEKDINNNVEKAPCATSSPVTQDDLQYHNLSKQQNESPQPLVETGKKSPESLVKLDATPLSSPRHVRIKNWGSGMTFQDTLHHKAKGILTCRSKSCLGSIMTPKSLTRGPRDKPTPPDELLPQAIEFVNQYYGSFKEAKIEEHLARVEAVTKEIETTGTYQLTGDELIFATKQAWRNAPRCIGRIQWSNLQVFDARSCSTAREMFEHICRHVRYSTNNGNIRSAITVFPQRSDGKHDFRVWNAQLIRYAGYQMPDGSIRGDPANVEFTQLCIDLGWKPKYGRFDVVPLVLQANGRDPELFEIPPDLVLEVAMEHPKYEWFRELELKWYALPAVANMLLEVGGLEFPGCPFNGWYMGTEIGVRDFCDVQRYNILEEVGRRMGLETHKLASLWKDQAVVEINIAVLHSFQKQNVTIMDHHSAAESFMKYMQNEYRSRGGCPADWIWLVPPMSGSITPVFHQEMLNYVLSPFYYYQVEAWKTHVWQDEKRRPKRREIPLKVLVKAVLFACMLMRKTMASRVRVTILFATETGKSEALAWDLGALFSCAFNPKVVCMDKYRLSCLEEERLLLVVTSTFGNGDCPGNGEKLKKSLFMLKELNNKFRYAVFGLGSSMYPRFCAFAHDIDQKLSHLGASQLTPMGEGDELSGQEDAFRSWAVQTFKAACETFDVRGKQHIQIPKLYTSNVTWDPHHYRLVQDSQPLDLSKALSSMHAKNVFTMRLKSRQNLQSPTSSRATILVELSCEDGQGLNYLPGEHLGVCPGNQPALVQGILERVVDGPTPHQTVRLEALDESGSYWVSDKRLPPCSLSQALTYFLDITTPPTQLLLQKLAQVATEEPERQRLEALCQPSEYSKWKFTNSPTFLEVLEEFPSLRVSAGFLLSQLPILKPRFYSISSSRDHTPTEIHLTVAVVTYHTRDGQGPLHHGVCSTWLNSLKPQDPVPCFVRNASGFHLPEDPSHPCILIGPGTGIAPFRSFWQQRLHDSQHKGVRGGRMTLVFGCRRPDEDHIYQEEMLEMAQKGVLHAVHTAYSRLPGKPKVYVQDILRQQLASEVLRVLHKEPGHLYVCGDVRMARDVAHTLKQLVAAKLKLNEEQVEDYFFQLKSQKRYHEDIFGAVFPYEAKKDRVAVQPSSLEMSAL

**Q.** Which results are given for `N/C(=N/CC1COC2(CCCCC2)O1)NO` (stereo not drawn)?
**A.** Activity [1]: 1.6 µM; residual activity [2]: 18%; residual activity [3]: 100%; residual activity [4]: 30%; residual activity [5]: < 2%; residual activity [6]: 50%; Activity [7]: 1.2 µM

**Q.** What does the source list for `N=C(N)NCC1COc2ccccc2O1` (stereo not drawn)?
**A.** Activity [1]: < 0.1 µM; Activity [7]: < 0.1 µM

**Q.** Which Activity [8] does the source give for `N=C(N)NCCC[C@H](N)C(=O)O` here?
**A.** 14.5 µM

**Q.** Which results are given for `N/C(=N/CC1COc2ccccc2O1)NO` (stereo not drawn)?
**A.** Activity [1]: 0.9 µM; Activity [7]: 0.8 µM

**Q.** Which results are given for `N/C(=N\O)NCCN1CCCCCCC1`?
**A.** Activity [1]: 0.2 µM; Activity [7]: 0.3 µM

**Q.** For `N=C(N)NCCN1CCCCCCC1`, which Activity [1] is on record?
**A.** < 0.1 µM

**Q.** What about the Activity [7] of the same compound?
**A.** < 0.1 µM

**Q.** With `N=C(N)NCC1COC2(CCCCC2)O1` (stereo not drawn) as the compound, how does the Activity [1] read?
**A.** < 0.1 µM

**Q.** What about the Activity [7] of the same compound?
**A.** < 0.1 µM
